Experimental data pooled from the literature.
Protocols differ between the studies behind these lines.
Observed: cell growth or viability

With `CN1CCC(NC2CCc3[nH]c4c(C(N)=O)ccc(-c5ccccc5Cl)c4c3C2)CC1` (stereo not shown) the IC50 was 0.00146 µM (RBE; 96 h).
The IC50 of `OCc1ccc(-c2nn(-c3ccccc3)c3ccccc23)o1` is reported as 4.27 µM (RBE; ATP luminescence).
For `c1ccc(Cn2nc(-c3nc(-c4ccccc4)n[nH]3)c3ccccc32)cc1`, the IC50 was 72.6 µM (human Fibroblast; 48 h).
With `Cc1nc2ccc(-c3cccc(F)c3)cc2c(O)c1C(=O)O` the IC50 was ≥ 100 µM (MDA-MB-468; MTT; 48 h).
`Cc1nnc(-c2nn(Cc3ccc(Cl)cc3Cl)c3ccccc23)o1` has an IC50 of 97.5 µM (human Fibroblast; 48 h).
`OC1CCN(c2ccc(/C=N/NC(=S)Nc3ccc(Br)cc3)cc2)CC1` gave an IC50 of 19.8 µM (BEAS-2B; MTT; 24 h).
For `CCOC(=O)c1c(C)nc2ccc(-c3ccc(OCc4ccccc4)c(F)c3)cc2c1O`, the IC50 was 2 µM (MDA-MB-468; MTT; 48 h).
`COc1cccc(Cn2nc(-c3ccc(CO)o3)c3ccccc32)c1` gave an IC50 of 0.468 µM (RBE; ATP luminescence).
`COc1cccc2c1C(=O)c1c(O)c3c(c(O)c1C2=O)C[C@@](O)(C(=O)CO)C[C@@H]3O[C@H]1C[C@H](N)[C@H](O)[C@H](C)O1` has an IC50 of 0.0214 µM (RBE; 96 h).
With `NCc1ccc(-c2nn(Cc3ccccc3)c3ccccc23)o1` the IC50 was 2.4 µM (RBE; ATP luminescence).
`C/C(=N\C(=N)/N=C(\C)c1c(O)c2ccccc2oc1=O)c1c(O)c2ccccc2oc1=O` has an IC50 of 44.5 µM (BEAS-2B; MTT; 48 h).
`CC(c1ccccc1)n1nc(-c2ccc(CO)o2)c2ccccc21` (stereo not shown) has an IC50 of 4.17 µM (RBE; ATP luminescence).
`OCn1cncn1` has an IC50 of > 800 µM (BEAS-2B; MTT; 24 h).
The IC50 of `OCc1ccc(-c2nn(Cc3ccccc3)c3ncccc23)o1` is reported as 15.5 µM (RBE; ATP luminescence).
`CC(=O)ON=C1C=CC(=C(C#N)c2ccccc2)C=C1` has an IC50 of 25.9 µg/mL (human Fibroblast; MTT; 24 h).
The IC50 of `CC1c2ccccc2CCN1c1ccc(CO)c(Cl)c1` (stereo not shown) is reported as < 0.2 µM (RBE; ATP luminescence).
`C/C(=N\CCNCCNCC/N=C(\C)c1c(O)c2ccccc2oc1=O)c1c(O)c2ccccc2oc1=O` gave an IC50 of 4.11 µM (BEAS-2B; MTT; 48 h).
For `Cc1nc2ccc(-c3ccc(F)cc3F)cc2c(O)c1C(=O)O`, the IC50 was ≥ 100 µM (MDA-MB-468; MTT; 48 h).
For `Clc1ccc(Cn2nc(-c3nc(-c4ccccc4)no3)c3ccccc32)c(Cl)c1`, the IC50 was 164 µM (human Fibroblast; 48 h).
With `Cc1cccc(C)c1NC(=S)N/N=C/c1ccc(N2CCC(O)CC2)cc1` the IC50 was 12.7 µM (BEAS-2B; MTT; 24 h).
For `FC(F)(F)c1ccc(-c2noc(-c3nn(Cc4ccc(Cl)cc4Cl)c4ccccc34)n2)cc1`, the IC50 was 130 µM (human Fibroblast; 48 h).
With `C/C(=N\N=C(/C)c1c(O)c2ccccc2oc1=O)c1c(O)c2ccccc2oc1=O` the IC50 was 29.6 µM (BEAS-2B; MTT; 48 h).
The IC50 of `Cc1ccc(CNC(=S)N/N=C/c2ccc(N3CCC(O)CC3)cc2)cc1` is reported as 15.9 µM (BEAS-2B; MTT; 24 h).
`Cc1sc2c(c1C)C(c1ccc(Cl)cc1)=N[C@@H](CC(=O)NCCCCNC(=O)COc1cccc3c1C(=O)N(C1CCC(=O)NC1=O)C3=O)c1nnc(C)n1-2` (stereo partly shown) gave an IC50 of > 10 µM (KATO III; CCK-8; 72 h).
`OC1CCN(c2ccc(/C=N/NC(=S)Nc3ccc(F)cc3)cc2)CC1` has an IC50 of 29.1 µM (BEAS-2B; MTT; 24 h).
The IC50 of `Fc1ccc2c(-c3nnc(Cc4ccccc4)s3)nn(Cc3ccc(Cl)cc3Cl)c2c1` is reported as 191 µM (human Fibroblast; 48 h).
`C/C(=N\c1nc(N)nc(/N=C(\C)c2c(O)c3ccccc3oc2=O)n1)c1c(O)c2ccccc2oc1=O` gave an IC50 of 64.3 µM (BEAS-2B; MTT; 48 h).
`CCOC(=O)c1c(C)nc2ccc(-c3ccc(F)cc3)cc2c1O` gave an IC50 of 5 µM (MDA-MB-468; MTT; 48 h).
`OCc1ccc(-c2nn(Cc3ccccn3)c3ccccc23)o1` gave an IC50 of 0.302 µM (RBE; ATP luminescence).
The IC50 of `Nc1nc2cc(CC[C@H]3C[C@@H](n4ccc5c(N)ncnc54)[C@H](O)[C@@H]3O)ccc2cc1Br` is reported as > 100 µM (MDA-MB-435S; CCK-8; 72 h).
`Cc1cnc(Cn2nc(-c3ccc(CO)o3)c3ccccc32)s1` has an IC50 of 1.05 µM (RBE; ATP luminescence).
`OC1CCN(c2ccc(/C=N/NC(=S)Nc3ccccc3)cc2)CC1` gave an IC50 of 18.9 µM (BEAS-2B; MTT; 24 h).
For `c1ccc2c(c1)ncn2Cn1cncn1`, the IC50 was 264 µM (BEAS-2B; MTT; 24 h).
`COc1ccc2c(-c3nc(-c4ccccc4)no3)nn(Cc3ccncc3)c2c1` has an IC50 of 123 µM (human Fibroblast; 48 h).
For `CCc1nc(C(N)=O)c(Nc2ccc(N3CCC(N4CCN(C)CC4)CC3)c(OC)c2)nc1NC1CCOCC1`, the IC50 was 0.025 µM (MV4-11; resazurin).
`O=C(O)c1nn(Cc2ccc(Cl)cc2Cl)c2ccccc12` has an IC50 of 259 µM (human Fibroblast; 48 h).
`CCOC(=O)c1c(C)nc2ccc(-c3ccc(F)c(F)c3)cc2c1O` gave an IC50 of 4 µM (MDA-MB-468; MTT; 48 h).
